Usually pKi stands for the negative decadic logarithm of the Ki, by convention in mol/L. Low values mean a high Ki, high ones a low Ki.

Structures are written as SMILES. pKi: −log10 of the molar value. Counter-ions that a name gives are not always drawn. Residues, ends and D or L forms follow the SMILES beside them. *: point of attachment. X2 = O=C(N/N=C1/CC[C@@]2(O)[C@H]3Cc4ccc(O)c5c4[C@@]2(CCN3CC2CC2)[C@H]1O5)*; X1 = CN1CC[C@]23c4c5ccc(O)c4O[C@H]2/C(=N\NC(=O)*)CC[C@@]3(O)[C@H]1C5

The target of test [1] is Kappa-type opioid receptor (Cavia porcellus, UniProt P41144). The test can be described thus: Binding affinity against Opioid receptor kappa 1 of guinea pig brain membranes using 1 nM of (-)-[3H]ethylketazocine as radioligand. The procedure, abridged: (§1)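 Incubations in 50 mM Tris buffer, pH 7.4, with 100 mM NaCl and bacitracin (50 μg/mL).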
Sequence of Kappa-type opioid receptor (P41144 whole entry): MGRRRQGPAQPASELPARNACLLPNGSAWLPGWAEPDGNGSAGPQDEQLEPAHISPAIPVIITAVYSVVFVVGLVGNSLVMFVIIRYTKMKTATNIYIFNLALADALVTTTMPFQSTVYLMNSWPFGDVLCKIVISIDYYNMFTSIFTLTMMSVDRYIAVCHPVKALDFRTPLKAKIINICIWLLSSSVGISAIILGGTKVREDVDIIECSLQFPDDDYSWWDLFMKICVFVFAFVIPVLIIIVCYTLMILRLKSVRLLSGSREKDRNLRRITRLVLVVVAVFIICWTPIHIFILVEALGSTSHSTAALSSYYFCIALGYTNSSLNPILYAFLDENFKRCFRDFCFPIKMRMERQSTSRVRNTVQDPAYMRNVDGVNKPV
For test [2], the target named is Mu-type opioid receptor (Cavia porcellus, UniProt P97266). Kind of test: Binding affinity against Opioid receptor mu 1 of guinea pig brain membranes using 0.5 nM of [3H]naloxone as radioligand. The gist of the method: as §1
Sequence of Mu-type opioid receptor (P97266 whole entry): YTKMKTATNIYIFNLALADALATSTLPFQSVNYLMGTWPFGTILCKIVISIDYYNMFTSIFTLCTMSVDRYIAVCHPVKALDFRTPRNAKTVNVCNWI

As to `CC(C)CC(NC(=O)C(Cc1ccccc1)NC(=O)N/N=C1/CC[C@@]2(O)C3Cc4ccc(O)c5c4C2(CCN3C)[C@H]1O5)C(=O)O` (some centres undefined), the figures for the pKi in test [1] and in test [2] were 7.02 and 7.83, respectively.

In the case of `CC[C@H](C)[C@H](NC(=O)[C@H](CCCN=C(N)N)NC(=O)[C@H](CCCN=C(N)N)NC(=O)[C@H](CC(C)C)NC(=O)[C@H](Cc1ccccc1)NC(=O)N/N=C1/CC[C@@]2(O)[C@H]3Cc4ccc(O)c5c4[C@@]2(CCN3C)[C@H]1O5)C(=O)OC` (X1-FLRRI-OMe), the results for the pKi in test [1] and in test [2] were 8.01 and 7.81, respectively.

For the molecule `CC(C)CC(NC(=O)C(Cc1ccccc1)NC(=O)N/N=C1/CC[C@@]2(O)C3Cc4ccc(O)c5c4C2(CCN3CC2CC2)[C@H]1O5)C(=O)O` (some centres undefined), the pKi was 8.55 in test [1] and 9.12 in test [2].

Take `CC[C@H](C)[C@H](NC(=O)[C@H](CCCN=C(N)N)NC(=O)[C@H](CCCN=C(N)N)NC(=O)[C@H](CC(C)C)NC(=O)[C@H](Cc1ccccc1)NC(=O)N/N=C1/CC[C@@]2(O)[C@H]3Cc4ccc(O)c5c4[C@@]2(CCN3CC2CC2)[C@H]1O5)C(=O)OC` (X2-FLRRI-OMe): the pKi in test [1] is 8.66; in test [2] it was 8.64.

Turning to `CN1CCC23c4c5ccc(O)c4O[C@H]2/C(=N\NC(N)=O)CC[C@@]3(O)C1C5` (some centres undefined) [OXYMORPHONE SEMICARBAZONE HYDROCHLORIDE], the pKi was 6.75 in test [1] and 7.84 in test [2].

Take `CC[C@H](C)[C@H](NC(=O)[C@H](CCCNC(=N)N)NC(=O)[C@H](CCCNC(=N)N)NC(=O)[C@H](CC(C)C)NC(=O)[C@H](Cc1ccccc1)NC(=O)CNC(=O)CNC(=O)[C@@H](N)Cc1ccc(O)cc1)C(=O)OC`: the pKi in test [1] is 7.40; in test [2], 6.47.

In the case of `NC(=O)N/N=C1/CC[C@@]2(O)C3Cc4ccc(O)c5c4C2(CCN3CC2CC2)[C@H]1O5` (some centres undefined) [NALTREXONE SEMICARBAZONE], the pKi was 8.59 in test [1] and 9.32 in test [2].

Source of the values: ChEMBL document CHEMBL1123307, “Peptides as receptor selectivity modulators of opiate pharmacophores” (J Med Chem, 1986).
